In ChEMBL document CHEMBL4396897, “Potent 5-Cyano-6-phenyl-pyrimidin-Based Derivatives Targeting DCN1-UBE2M Interaction” (J Med Chem, 2019):
The source made the active and inactive calls. The rule behind the calls is not given here.

What was measured:
PC-9 [1] = assay: Antiproliferative activity against human PC9 by MTT assay; format: functional, cell-based
Outline: (§1)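 MTT viability assay: cells seeded at 2~5×10^3 per well, exposed to serial dilutions of compound for 72h, then MTT (5 mg/mL in PBS) added for 4h at 37°C. Formazan dissolved in DMSO and read at 490nm. IC50 reported as mean ± SD of three independent experiments.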

PC-9 [2] = assay: Effect on HO-1 accumulation in human PC9 cells transfected with DCN1 siRNA3 by densitometric method; format: functional, cell-based
Outline: (§2)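 H1975 or PC9 cells seeded in 6-well plates for 16-24h, transfected with DCN1 siRNA#3 by lipofection, with or without compound, and collected three days later. Western blot for Cullin3, DCN1, NRF2, HO-1 and NQO1, with densitometry normalized to GAPDH. Three individual experiments, means ± SD.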

SMMC-7721 = assay: Antiproliferative activity against human SMMC7721 after 72 hrs by MTT assay; format: functional, cell-based; conditions: SMMC-7721, 72 h; outline: as §1
NCI-H1975 [3] = assay: Induction of apoptosis in human NCI-NCI-H1975 cells assessed as late apoptotic cells at 5 uM after 48 hrs by Annexin V-FITC/propidium iodide staining based flow cytometry (reference value: 0.46%); format: functional
NCI-H1975 [4] = assay: Induction of apoptosis in human NCI-NCI-H1975 cells assessed as viable cells at 5 uM after 48 hrs by Annexin V-FITC/propidium iodide staining based flow cytometry (reference value: 96.1%); format: functional; conditions: NCI-H1975, 48 h, read-out: Activity
A549 [5] = assay: Induction of apoptosis in human A549 cells assessed as early apoptotic cells at 5 uM after 48 hrs by Annexin V-FITC/propidium iodide staining based flow cytometry (reference value: 3.63%); format: functional
DCN1-like protein 1 = DCN1-like protein 1 (Homo sapiens, UniProt Q96GG9); assay: Binding affinity to N-terminal GST tagged recombinant human DCN1 (58 to 259 residues) expressed in Escherichia coli BL21(DE3) assessed as reduction in DCN1-FAM-labelled N-terminal acetylated UBE2M (1 to 21 residues) protein-protein interaction after 30 mins by HTRF assay
Chain of DCN1-like protein 1 (Q96GG9 whole entry, the tested form may be a part): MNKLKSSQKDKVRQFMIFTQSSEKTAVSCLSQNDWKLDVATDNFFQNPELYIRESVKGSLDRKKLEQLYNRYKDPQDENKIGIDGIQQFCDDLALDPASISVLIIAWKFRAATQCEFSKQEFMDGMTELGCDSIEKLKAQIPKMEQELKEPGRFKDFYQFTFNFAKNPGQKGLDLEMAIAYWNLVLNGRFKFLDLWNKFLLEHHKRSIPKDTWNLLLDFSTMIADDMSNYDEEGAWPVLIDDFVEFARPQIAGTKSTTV

PC-9 [6] = assay: Inhibition of colony formation in human PC9 cells after 7 days by crystal violet staining based microscopic analysis; format: functional, cell-based
Outline: (§3)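 H1975, PC9 and A549 cells seeded at 1×10^3 cells per well and cultured overnight, then given fresh medium with compound at 0, 0.625, 1.25, 2.5, 5 or 10μM for 7 days. Cells fixed, stained with 0.1% crystal violet and imaged by microscopy; dye then dissolved and read on a plate reader. Three experiments; means ± SD.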

NCI-H1975 [7] = assay: Inhibition of colony formation in human […] cells after 7 days by crystal violet staining based microscopic analysis; format: functional, cell-based; outline: as §3
NCI-H1975 [8] = assay: Effect on NRF2 accumulation in human NCI-H1975 cells transfected with DCN1 siRNA3 by densitometric method; format: functional, cell-based; outline: as §2
NCI-H1975 [9] = assay: Induction of apoptosis in human NCI-NCI-H1975 cells assessed as late apoptotic cells at 10 uM after 48 hrs by Annexin V-FITC/propidium iodide staining based flow cytometry (reference value: 0.46%); format: functional
A549 [10] = assay: Induction of apoptosis in human A549 cells assessed as necrotic cells at 2.5 uM after 48 hrs by Annexin V-FITC/propidium iodide staining based flow cytometry (reference value: 0.88%); format: functional
DCN1-like protein 3 = molecular target: T1, DCN1-like protein 3 (Homo sapiens, UniProt Q8IWE4); assay: Binding affinity to N-terminal GST tagged recombinant DCN3 (unknown origin) (86 to 304 residues) expressed in Escherichia coli BL21(DE3) assessed as reduction in DCN1/FAM-labelled N-terminal acetylated UBE2M (1 to 21 residues) protein-protein interaction after 30 mins by HTRF assay
T1 sequence (Q8IWE4 whole entry): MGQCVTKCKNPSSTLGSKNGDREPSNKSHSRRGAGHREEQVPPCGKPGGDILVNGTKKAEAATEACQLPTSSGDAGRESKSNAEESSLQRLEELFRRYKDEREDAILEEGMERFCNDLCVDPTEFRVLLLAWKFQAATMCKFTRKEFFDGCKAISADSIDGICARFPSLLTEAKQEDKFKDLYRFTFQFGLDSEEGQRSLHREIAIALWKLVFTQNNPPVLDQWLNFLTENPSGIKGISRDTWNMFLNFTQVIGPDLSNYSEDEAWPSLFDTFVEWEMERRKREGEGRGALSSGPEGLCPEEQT
Outline: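 HTRF competition: 5nM GST-tagged DCN (1-5) and 5nM AcUBE2M1-21-biotin peptide, with streptavidin-XL665 and anti-GST cryptate, in 100mM phosphate buffer pH 6.5 with 0.02% Tween-20. Cocktail pre-incubated 30min at room temperature, compound added, then 30min more. Excitation 320nm, emission 615/665nm. Ki from three independent repeats, mean ± SD.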

NCI-H1975 [11] = assay: Induction of apoptosis in human NCI-NCI-H1975 cells assessed as early apoptotic cells at 10 uM after 48 hrs by Annexin V-FITC/propidium iodide staining based flow cytometry (reference value: 2.47%); format: functional
A549 [12] = assay: Antiproliferative activity against human A549 by MTT assay; format: functional, cell-based; conditions: TDE = time-dependent effect
PC-9 [13] = assay: Induction of apoptosis in human PC9 cells assessed as late apoptotic cells at 5 uM after 48 hrs by Annexin V-FITC/propidium iodide staining based flow cytometry (reference value: 1.57%); format: functional
PC-9 [14] = assay: Effect on Cullin3 neddylation in human PC9 cells transfected with DCN1 siRNA3 by densitometric method; format: functional, cell-based; outline: as §2
PC-9 [15] = assay: Induction of apoptosis in human PC9 cells assessed as late apoptotic cells at 2.5 uM after 48 hrs by Annexin V-FITC/propidium iodide staining based flow cytometry (reference value: 1.57%); format: functional
KYSE-140 = assay: Antiproliferative activity against human KYSE-140 after 72 hrs by MTT assay; format: functional, cell-based; outline: as §1
GES1 = assay: Antiproliferative activity against human GES-1 after 72 hrs by MTT assay; format: cell-based; conditions: ges1, 72 h; outline: as §1
L02 = assay: Antiproliferative activity against human L02 after 72 hrs by MTT assay; format: cell-based; conditions: l02, 72 h; outline: as §1
NCI-H1975 [16] = assay: Induction of apoptosis in human NCI-NCI-H1975 cells assessed as early apoptotic cells at 5 uM after 48 hrs by Annexin V-FITC/propidium iodide staining based flow cytometry (reference value: 2.47%); format: functional
A549 [17] = assay: Induction of apoptosis in human A549 cells after 48 hrs by Annexin V-FITC/propidium iodide staining based flow cytometry; format: functional, cell-based
NCI-H1975 [18] = assay: Induction of apoptosis in human NCI-NCI-H1975 cells assessed as late apoptotic cells at 2.5 uM after 48 hrs by Annexin V-FITC/propidium iodide staining based flow cytometry (reference value: 0.46%); format: functional
A549 [19] = assay: Inhibition of colony formation in human A549 cells after 7 days by crystal violet staining based microscopic analysis; format: functional, cell-based; outline: as §3
A549 [20] = assay: Induction of apoptosis in human A549 cells assessed as viable cells at 10 uM after 48 hrs by Annexin V-FITC/propidium iodide staining based flow cytometry (reference value: 92.9%); format: functional; conditions: A549, 48 h, read-out: Activity

For `C#CCSc1nc(Sc2nccs2)c(C#N)c(-c2ccc(C)cc2)n1`, the IC50 (PC-9 [1]) was 1110 nM, the Activity (PC-9 [1]; TDE = time-dependent effect) was “Tde” and the Activity (PC-9 [2]) was “inactive”. The IC50 (SMMC-7721) was 2450 nM, the Activity (NCI-H1975 [3]) was 29% and the viability at 5 µM (NCI-H1975 [4]) was 37.7%. It also gave an Activity (A549 [5]) of 8.75%, an IC50 (DCN1-like protein 1) of 15.7 nM and a Ki (DCN1-like protein 1) of 13.7 nM. The inhibition (PC-9 [6]) was “Dose-dependent effect”, the inhibition (NCI-H1975 [7]) was “Dose-dependent effect” and the Activity (NCI-H1975 [8]) was “inactive”. For the same compound, the Activity (NCI-H1975 [9]) was 46.9%, the Activity (A549 [10]) was 1.22% and the Ki (DCN1-like protein 3) was 592 nM. For the same compound, the Activity (NCI-H1975 [11]) was 33.2%, the Activity (A549 [12]) was “Tde” and the Activity (PC-9 [13]) was 22.7%. The Activity (PC-9 [14]) was “inactive”, the Activity (PC-9 [15]) was 10.2% and the Activity (KYSE-140) was “Active”. For the same compound, the Activity (GES1) was “Non-Toxic”, the Activity (L02) was “Non-Toxic” and the Activity (NCI-H1975 [16]) was 28.4%. For the same compound, the Activity (A549 [17]) was “Dose-dependent effect”, the Activity (NCI-H1975 [18]) was 9.13% and the inhibition (A549 [19]) was “Dose-dependent effect”. For the same compound, the viability at 10 µM (A549 [20]) was 15.7%.
